Data taken from ChEMBL document CHEMBL1142456, “4-Anilino-7-alkenylquinoline-3-carbonitriles as potent MEK1 kinase inhibitors” (Bioorg Med Chem, 2008).

Columns and labels:
[1] = Plasma concentration in mouse at 50 mg/kg, po after 4 hrs; type: ADME, organism-based; set-up: dose 50 mg/kg, route oral
Procedure, shortened: (§1)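 Nude mice given a single 50 mg/kg oral dose. Blood levels measured at 2 and 4 h (one compound at 1 h), three mice per measurement, with coefficient of variation reported.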

[2] = Plasma concentration in mouse at 50 mg/kg, po after 2 hrs; type: ADME, organism-based; set-up: dose 50 mg/kg, route oral; procedure, shortened: as §1
[3] = Volume of distribution at steady state in male rat at 1 mg/kg, iv; type: ADME, organism-based; set-up: dose 1 mg/kg, route intravenous; conditions: in vivo, read-out: Vdss
[4] = Oral bioavailability in nude mouse at 50 mg/kg; type: ADME, organism-based; conditions: in vivo
Procedure, shortened: (§2)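 Female nude mice given a single dose, 2 mg/kg iv in 0.5% methylcellulose/1% Tween 80 brought to pH 3 with aqueous HCl, or 50 mg/kg by oral gavage. Three mice per group were bled by cardiac stick under isoflurane at 0.25, 0.5, 1, 4, 8 and 24 h and plasma collected. Cl, Vss, T1/2, Cmax, AUC extrapolated to infinity and %F were derived.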

[5] = Cmax in male rat at 10 mg/kg, po; type: ADME, organism-based; set-up: dose 10 mg/kg, route oral; conditions: in vivo
[6] = Half life in nude mouse at 2 mg/kg, iv; type: ADME, organism-based; set-up: dose 2 mg/kg, route intravenous; conditions: in vivo; procedure, shortened: as §2
[7] = AUC (infinity) in male rat at 10 mg/kg, po; type: ADME, organism-based; set-up: time infinity, dose 10 mg/kg, route oral; conditions: plasma
[8] = Volume of distribution at steady state in female rat at 1 mg/kg, iv; type: ADME, organism-based; set-up: dose 1 mg/kg, route intravenous; conditions: in vivo, read-out: Vdss
[9] = Cmax in nude mouse at 50 mg/kg, po; type: ADME, organism-based; set-up: dose 50 mg/kg, route oral; conditions: in vivo; procedure, shortened: as §2
[10] = Half life in female rat at 1 mg/kg, iv; type: ADME, organism-based; set-up: dose 1 mg/kg, route intravenous; conditions: in vivo
[11] = Oral bioavailability in female rat at 10 mg/kg; type: ADME, organism-based; conditions: in vivo
[12] = AUC (infinity) in female rat at 10 mg/kg, po; type: ADME, organism-based; set-up: time infinity, dose 10 mg/kg, route oral; conditions: plasma
[13] = Clearance in nude mouse at 2 mg/kg, iv; type: ADME, organism-based; set-up: dose 2 mg/kg, route intravenous; conditions: in vivo; procedure, shortened: as §2
[14] = Clearance in female rat at 1 mg/kg, iv; type: ADME, organism-based; set-up: dose 1 mg/kg, route intravenous; conditions: in vivo
[15] = Oral bioavailability in male rat at 10 mg/kg; type: ADME, organism-based; conditions: in vivo
[16] = Metabolic stability in CD1 rat liver microsomes; type: ADME, Microsome
Procedure, shortened: (§3)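 Stability measured as half-life on exposure to male CD-1 mouse and rat liver microsomes.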

[17] = Clearance in male rat at 1 mg/kg, iv; type: ADME, organism-based; set-up: dose 1 mg/kg, route intravenous; conditions: in vivo
[18] = Metabolic stability in mouse liver microsomes; type: ADME, Microsome; procedure, shortened: as §3
[19] = AUC (infinity) in nude mouse at 50 mg/kg, po; type: ADME, organism-based; set-up: time infinity, dose 50 mg/kg, route oral; conditions: plasma; procedure, shortened: as §2
[20] = Volume of distribution at steady state in nude mouse at 2 mg/kg, iv; type: ADME, organism-based; set-up: dose 2 mg/kg, route intravenous; conditions: in vivo, read-out: Vdss; procedure, shortened: as §2
[21] = Half life in male rat at 1 mg/kg, iv; type: ADME, organism-based; set-up: dose 1 mg/kg, route intravenous; conditions: in vivo
[22] = Cmax in female rat at 10 mg/kg, po; type: ADME, organism-based; set-up: dose 10 mg/kg, route oral; conditions: in vivo
[23] = Apparent permeability across PAMPA membrane; type: ADME; conditions: read-out: permeability
Procedure, shortened: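 Permeability measured in a PAMPA assay, reported in cm/s.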

[24] = Plasma concentration in mouse at 50 mg/kg, po after 1 hr; type: ADME, organism-based; set-up: dose 50 mg/kg, route oral; procedure, shortened: as §1

**Q.** With `Cn1ccnc1Sc1ccc(Nc2c(C#N)cnc3cc(/C=C/CCN4CCOCC4)ccc23)cc1Cl` as the molecule, how does the concentration at 4 h [1] read?
**A.** 22 ng/mL

**Q.** And the concentration at 2 h [2]?
**A.** 95 ng/mL

**Q.** With `CCN1CCN(CC/C=C/c2ccc3c(Nc4ccc(Sc5nccn5C)c(Cl)c4)c(C#N)cnc3c2)CC1` as the molecule, how does the Vd [3] read?
**A.** 7.6 L/kg

**Q.** What about the bioavailability [4] of the same molecule?
**A.** 17%

**Q.** What about the Cmax [5] of the same molecule?
**A.** 61 ng/mL

**Q.** And the half-life [6]?
**A.** 54 min

**Q.** What about the AUC(0-inf) [7] of the same molecule?
**A.** 204 ng·h/mL

**Q.** And the concentration at 4 h [1]?
**A.** 132 ng/mL

**Q.** What about the Vd [8] of the same molecule?
**A.** 5.7 L/kg

**Q.** And the Cmax [9]?
**A.** 510 ng/mL

**Q.** What about the half-life [10] of the same molecule?
**A.** 150 min

**Q.** And the concentration at 2 h [2]?
**A.** 494 ng/mL

**Q.** And the bioavailability [11]?
**A.** 23%

**Q.** What about the AUC(0-inf) [12] of the same molecule?
**A.** 988 ng·h/mL

**Q.** What about the clearance [13] of the same molecule?
**A.** 66 mL/min/kg

**Q.** And the clearance [14]?
**A.** 35.7 mL/min/kg

**Q.** What about the bioavailability [15] of the same molecule?
**A.** 13%

**Q.** And the half-life [16]?
**A.** 21 min

**Q.** What about the clearance [17] of the same molecule?
**A.** 70.3 mL/min/kg

**Q.** And the half-life [18]?
**A.** 16.5 min

**Q.** And the AUC(0-inf) [19]?
**A.** 2170 ng·h/mL

**Q.** And the Vd [20]?
**A.** 2.7 L/kg

**Q.** And the half-life [21]?
**A.** 108 min

**Q.** And the Cmax [22]?
**A.** 298 ng/mL

**Q.** What about the Papp [23] of the same molecule?
**A.** 0.45 ×10⁻⁶ cm/s

**Q.** Which concentration at 4 h [1] does the source give for `CN1CCN(CC/C=C/c2ccc3c(Nc4ccc(Sc5nccn5C)c(Cl)c4)c(C#N)cnc3c2)CC1` here?
**A.** 85 ng/mL

**Q.** And the concentration at 2 h [2]?
**A.** 368 ng/mL

**Q.** What does the source list for `Cn1ccnc1Sc1ccc(Nc2c(C#N)cnc3cc(/C=C/CN4CCCC4)ccc23)cc1Cl`?
**A.** concentration at 1 h [24]: 72 ng/mL; concentration at 4 h [1]: 11 ng/mL

**Q.** Which results are given for `Cn1ccnc1Sc1ccc(Nc2c(C#N)cnc3cc(/C=C/CCN4CCCC4)ccc23)cc1Cl`?
**A.** concentration at 4 h [1]: 82 ng/mL; concentration at 2 h [2]: 319 ng/mL

**Q.** For `COc1cc2c(Nc3ccc(Sc4nccn4C)c(Cl)c3)c(C#N)cnc2cc1/C=C/CCN1CCN(C)CC1`, which concentration at 4 h [1] is on record?
**A.** 76 ng/mL

**Q.** And the concentration at 2 h [2]?
**A.** 267 ng/mL
